Measurements reported in ChEMBL document CHEMBL1681637, “Synthesis and antitubercular activity of monocyclic nitroimidazoles: insights from econazole” (Bioorg Med Chem Lett, 2011).
Converted amounts (≈) assume the structure as drawn.

Columns and labels:
Candida albicans = test: Antifungal activity against Candida albicans ATCC 90027 after 48 hrs by broth microdilution method; type: functional; conditions: ATCC 90027, 48 h
Vero = test: Cytotoxicity against african green monkey Vero cells by MTT assay; type: cell-based; conditions: Chlorocebus sabaeus
How it was run: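 Vero cells were exposed to compound stocks made in DMSO and serially diluted 2-fold in RPMI 1640 medium. The top test concentration varied between compounds because of limited solubility. MTT read-out followed the kit manufacturer's protocol.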

| Compound | MIC (Candida albicans) | IC50 (Vero) |
| --- | --- | --- |
| O=[N+]([O-])c1cn(CC(O)c2ccc(Cl)cc2)c(Br)n1 (racemic) | > 256 µg/mL | > 100 µg/mL |
| O=[N+]([O-])c1cn(CC(O)c2ccc(Cl)cc2Cl)cn1 (racemic) | > 256 µg/mL | > 250 µg/mL |
| Cc1nc([N+](=O)[O-])cn1CC(O)c1ccc(Cl)cc1Cl (racemic) | > 256 µg/mL | > 250 µg/mL |
| O=[N+]([O-])c1cn(CC(O)c2ccc(Cl)cc2Cl)c(Br)n1 (racemic) | > 256 µg/mL | 100 µg/mL (≈ 262 µM) |
| O=[N+]([O-])c1cn(CC(O)c2ccc(F)cc2F)cn1 (racemic) | > 256 µg/mL | 292 µg/mL (≈ 1080 µM) |
| O=[N+]([O-])c1cn(CC(O)c2ccc(F)cc2F)c(Br)n1 (racemic) | > 256 µg/mL | > 200 µg/mL |
| O=[N+]([O-])c1cn(CC(O)c2ccc(F)cc2)c(Br)n1 (racemic) | > 256 µg/mL | > 100 µg/mL |
| O=[N+]([O-])c1ccc(C(O)Cn2cc([N+](=O)[O-])nc2Br)cc1 (racemic) | > 256 µg/mL | > 100 µg/mL |
| O=[N+]([O-])c1cn(CC(O)c2ccc(-c3ccccc3)cc2)c(Br)n1 (racemic) | > 256 µg/mL | > 100 µg/mL |
| O=[N+]([O-])c1cn(CC(O)c2ccccc2)c(Br)n1 (racemic) | > 256 µg/mL | > 100 µg/mL |
| Cc1ccc(C(O)Cn2cc([N+](=O)[O-])nc2Br)c(C)c1 (racemic) | > 256 µg/mL | 22 µg/mL (≈ 64.7 µM) |
| O=[N+]([O-])c1cn(CC(OCc2ccc(Cl)cc2)c2ccc(Cl)cc2Cl)cn1 (racemic) | > 256 µg/mL | > 16 µg/mL |
| Cc1nc([N+](=O)[O-])cn1CC(OCc1ccc(Cl)cc1)c1ccc(Cl)cc1Cl (racemic) | > 256 µg/mL | > 31 µg/mL |
| O=[N+]([O-])c1cn(CC(OCc2ccc(Cl)cc2)c2ccc(Cl)cc2Cl)c(Br)n1 (racemic) | > 256 µg/mL | > 62.5 µg/mL |
| O=[N+]([O-])c1cn(CC(OCc2ccc(Cl)cc2)c2ccc(F)cc2F)cn1 (racemic) | > 256 µg/mL | > 25 µg/mL |
| O=[N+]([O-])c1cn(CC(OCc2ccc(Cl)cc2)c2ccc(F)cc2F)c(Br)n1 (racemic) | > 256 µg/mL | > 25 µg/mL |
| O=[N+]([O-])c1cn(CC(OCc2ccccc2F)c2ccc(Cl)cc2Cl)cn1 (racemic) | > 256 µg/mL | > 63 µg/mL |
| O=[N+]([O-])c1cn(CC(OCc2ccc(F)cc2)c2ccc(Cl)cc2Cl)cn1 (racemic) | > 256 µg/mL | > 16 µg/mL |
| O=[N+]([O-])c1cn(CC(OCc2ccccc2F)c2ccc(Cl)cc2Cl)c(Br)n1 (racemic) | > 256 µg/mL | > 63 µg/mL |
| O=[N+]([O-])c1cn(CC(OCc2ccc(F)cc2)c2ccc(Cl)cc2Cl)c(Br)n1 (racemic) | > 256 µg/mL | > 16 µg/mL |
| O=[N+]([O-])c1cn(CC(OCc2ccc(F)cc2F)c2ccc(Cl)cc2Cl)cn1 (racemic) | > 256 µg/mL | > 25 µg/mL |
| O=[N+]([O-])c1cn(CC(OCc2cc(F)ccc2F)c2ccc(Cl)cc2Cl)cn1 (racemic) | > 256 µg/mL | > 25 µg/mL |
| O=[N+]([O-])c1cn(CC(OCc2ccc(OC(F)(F)F)cc2)c2ccc(Cl)cc2Cl)cn1 (racemic) | > 256 µg/mL | > 25 µg/mL |
| O=[N+]([O-])c1cn(CC(OCc2cc(F)cc(F)c2)c2ccc(Cl)cc2Cl)cn1 (racemic) | > 256 µg/mL | > 25 µg/mL |
| O=[N+]([O-])c1cn(CC(OCc2cc(F)cc(F)c2)c2ccc(Cl)cc2Cl)c(Br)n1 (racemic) | > 256 µg/mL | > 6 µg/mL |

| Compound | MIC (Candida albicans) | IC50 (Vero) |
| --- | --- | --- |
| O=[N+]([O-])c1cn(CC(OCc2ccc(F)cc2)c2ccc(F)cc2F)cn1 (racemic) | > 256 µg/mL | > 50 µg/mL |
| O=[N+]([O-])c1cn(CC(OCc2ccc(OC(F)(F)F)cc2)c2ccc(F)cc2F)cn1 (racemic) | > 256 µg/mL | > 50 µg/mL |
| O=[N+]([O-])c1cn(CC(OCc2cc(F)cc(F)c2)c2ccc(F)cc2F)cn1 (racemic) | > 256 µg/mL | > 50 µg/mL |
| COc1nc([N+](=O)[O-])cn1CC(O)c1ccc(Cl)cc1Cl (racemic) | > 256 µg/mL | 100 µg/mL (≈ 301 µM) |
| COc1nc([N+](=O)[O-])cn1CC(O)c1ccc(F)cc1F (racemic) | > 256 µg/mL | > 100 µg/mL |
| COc1nc([N+](=O)[O-])cn1CC(O)c1ccc(F)cc1 (racemic) | > 256 µg/mL | > 100 µg/mL |
| COc1nc([N+](=O)[O-])cn1CC(O)c1ccc(Cl)cc1 (racemic) | > 256 µg/mL | > 100 µg/mL |
| COc1nc([N+](=O)[O-])cn1CC(O)c1ccc([N+](=O)[O-])cc1 (racemic) | > 256 µg/mL | > 100 µg/mL |
| COc1nc([N+](=O)[O-])cn1CC(O)c1ccc(-c2ccccc2)cc1 (racemic) | > 256 µg/mL | > 100 µg/mL |
| CSc1nc([N+](=O)[O-])cn1CC(O)c1ccc(Cl)cc1Cl (racemic) | > 256 µg/mL | 59 µg/mL (≈ 169 µM) |
| COc1nc([N+](=O)[O-])cn1CC(O)c1ccccc1 (racemic) | > 256 µg/mL | > 100 µg/mL |
| COc1nc([N+](=O)[O-])cn1CC(O)c1ccc(C)cc1C (racemic) | > 256 µg/mL | 84 µg/mL (≈ 288 µM) |
| COc1nc([N+](=O)[O-])cn1CC(OCc1ccc(Cl)cc1)c1ccc(Cl)cc1Cl (racemic) | > 256 µg/mL | > 8 µg/mL |
| CSc1nc([N+](=O)[O-])cn1CC(OCc1ccc(F)cc1)c1ccc(Cl)cc1Cl (racemic) | > 256 µg/mL | > 13 µg/mL |
| COc1nc([N+](=O)[O-])cn1CC(OCc1ccc(OC(F)(F)F)cc1)c1ccc(Cl)cc1Cl (racemic) | > 256 µg/mL | > 13 µg/mL |
| COc1nc([N+](=O)[O-])cn1CC(OCc1ccc(Cl)cc1)c1ccc(F)cc1F (racemic) | > 256 µg/mL | > 13 µg/mL |
| COc1nc([N+](=O)[O-])cn1CC(OCc1ccc(F)cc1)c1ccc(F)cc1F (racemic) | > 256 µg/mL | > 25 µg/mL |
| COc1nc([N+](=O)[O-])cn1CC(OCc1ccc(OC(F)(F)F)cc1)c1ccc(F)cc1F (racemic) | > 256 µg/mL | > 25 µg/mL |
| COc1nc([N+](=O)[O-])cn1CC(OCc1cc(F)cc(F)c1)c1ccc(Cl)cc1Cl (racemic) | > 256 µg/mL | > 50 µg/mL |
| COc1nc([N+](=O)[O-])cn1CC(OCc1ccc(F)cc1)c1ccc(Cl)cc1Cl (racemic) | > 256 µg/mL | > 13 µg/mL |
| CSc1nc([N+](=O)[O-])cn1CC(OCc1ccc(Cl)cc1)c1ccc(Cl)cc1Cl (racemic) | > 256 µg/mL | > 13 µg/mL |
| CSc1nc([N+](=O)[O-])cn1CC(OCc1cc(F)cc(F)c1)c1ccc(Cl)cc1Cl (racemic) | > 256 µg/mL | > 135 µg/mL |
| CSc1nc([N+](=O)[O-])cn1CC(OCc1ccc(Cl)cc1)c1ccc(F)cc1F (racemic) | > 256 µg/mL | > 13 µg/mL |
| Clc1ccc(COC(Cn2ccnc2)c2ccc(Cl)cc2Cl)cc1 (stereo not drawn) [ECONAZOLE] | 16 µg/mL (≈ 41.9 µM) | – |
| O=[N+]([O-])c1cn2c(n1)OC[C@@H](OCc1ccc(OC(F)(F)F)cc1)C2 [PRETOMANID] | > 256 µg/mL | – |
